In ChEMBL document CHEMBL1131041 (J Med Chem, 1998):

Key:
[1] = Relative affinity for guinea pig kappa1 and rat delta receptors
[2] = target: T1, Kappa-type opioid receptor (Cavia porcellus, UniProt P41144); assay: Displacement of [3H]U-69593 from Opioid receptor kappa 1 of guinea pig brain membranes (pretreated with BIT and FIT to block mu and delta sites)
How it was run: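 Guinea pig brain membranes pretreated with BIT and FIT, labelled with [3H]U69,593. Incubation 4–6 h at 25 °C in 50 mM Tris-HCl pH 7.4 with protease inhibitors and 1 μg/mL captopril. Nonspecific binding with 1 μM U69,593. 8–10 concentrations, twice.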

[3] = Selectivity for mu receptor of guinea pig Ileum (GPI) and delta receptor of delta opioid receptor of mouse vas deferens (MVD) smooth muscle preparation; format: tissue-based
[4] = target: Opioid receptors; mu & delta (Rattus norvegicus) (UniProt P33533+P33535); assay: Relative affinity for mu and delta receptors in rat brain membranes; format: cell membranes
[5] = target: Delta-type opioid receptor (Mus musculus) (UniProt P32300); assay: Displacement of DPDPE from Opioid receptor delta 1 of mouse vas deferens (MVD)smooth muscle
How it was run: (§1)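 Mouse vas deferens (male ICR, 25–40 g) in Mg-free oxygenated Krebs at 37 °C, 0.5 g tension; transmural 0.1 Hz, 2-ms pulses, supramaximal voltage. Control DPDPE curve first; then 1 μM compound 30 min, 30 min wash, cumulative DPDPE curve (3-min steps) repeated. IC50 ratio = shifted/control IC50; Ke = [antagonist]/(ratio − 1); n ≥ 3.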

[6] = target: T2, Delta-type opioid receptor (Rattus norvegicus, UniProt P33533); assay: Displacement of [3H]DADLE from morphine-insensitive Opioid receptor delta 1 (presence of 50 nM morphine) of rat brain membranes; format: cell membranes, Membrane
How it was run: (§2)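 Rat brain membranes pretreated with (+)-trans-[…], labelled with 2.0 nM [3H]DADLE, plus 50 nM morphine (δcx-2) or 300 nM DELT-II (δcx-1). Incubation 4–6 h at 25 °C in 10 mM Tris-HCl pH 7.4 with 100 mM NaCl, 3 mM MnCl2, 2 μM GTP, 5 mM 2-mercaptoethanol and protease inhibitors. 8–10 concentrations, twice.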

[7] = target: T2, Delta-type opioid receptor; assay: Displacement of [3H]DADLE from Opioid receptor delta 1 of rat brain membranes (DAMGO quenching mu receptor); format: cell membranes, Membrane
How it was run: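 Rat brain membranes labelled with [3H]DADLE. Incubation 3–4 h at 25 °C in 10 mM Tris-HCl pH 7.4 with 100 mM choline chloride, 3 mM MnCl2, 100 nM DAMGO (μ block) and protease inhibitors. Levallorphan 20 μM for nonspecific binding. 8–10 concentrations, duplicate runs.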

Cavia porcellus [8] = species: Cavia porcellus; assay: Binding affinity of compound was measured on electrically stimulated guinea pig ileal longitudinal muscle myenteric plexus (GPI) preparation using PL017 as standard antagonist; format: functional; settings: Muscle tissue
How it was run: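 Electrically stimulated guinea pig ileum longitudinal muscle–myenteric plexus (male Hartley, 250–500 g) in oxygenated Krebs at 37 °C, 1 g tension; 0.1 Hz, 0.4-ms pulses. Tissue preincubated 30 min with 1 μM compound, washed 30 min, then cumulative PL-017 curve repeated. Ke = [antagonist]/(IC50 ratio − 1); n ≥ 3.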

Mu-type opioid receptor = Mu-type opioid receptor (Rattus norvegicus, UniProt P33535); assay: Displacement of [3H]DAMGO from Opioid receptor mu 1 of rat brain membranes; format: cell membranes, Membrane
How it was run: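 Rat brain membranes labelled with [3H]DAMGO. Incubation 4 h at 25 °C in 50 mM Tris-HCl pH 7.4 with protease inhibitor cocktail. Nonspecific binding defined with 20 μM levallorphan. 8–10 test concentrations, run twice; IC50 and slope factor derived.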

[9] = target: Delta-type opioid receptor (Mus musculus) (UniProt P32300); assay: Displacement of DPDPE from Opioid receptor delta 1 of mouse vas deferens (MVD) smooth muscle; how it was run: as §1
[10] = target: T2, Delta-type opioid receptor; assay: Displacement of [3H]DADLE from morphine-sensitive Opioid receptor delta 1 (presence of 300 nM DELT-II) of rat brain membranes; format: cell membranes, Membrane; how it was run: as §2
Cavia porcellus [11] = species: Cavia porcellus; assay: (§3) Partial agonist activity expressed as inhibition of contraction of guinea pig ileal longitudinal muscle myenteric plexus (GPI) at 1 uM conc.; format: functional, Muscle tissue
How it was run: (§4)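 Agonist action on electrically driven tissues at 37 °C: GPI (1 g tension, 0.4-ms pulses) and Mg-free MVD (0.5 g, 2-ms pulses), 0.1 Hz. Percent inhibition of contraction height read 10 min after 1 μM compound; for stronger agonists, IC50 from concentration–response curves (2–4 tissues, nonlinear least squares). Selectivity = GPI IC50/MVD IC50.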

[12] = target: T1, Kappa-type opioid receptor; assay: Displacement of [125I]OXY from Opioid receptor kappa 2b of guinea pig brain membranes (pretreated with BIT(mu) and FIT(delta) and in the presence of (-)U50,488)
How it was run: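 Guinea pig brain membranes depleted of μ/δ sites by BIT and FIT, labelled with 0.01 nM [125I]IOXY in presence of 5 μM (−)U50,488. Incubation 4–6 h at 4 °C in 50 mM Tris-HCl pH 7.4 with 10 mM NaCl, protease inhibitors and 1 μg/mL captopril.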

Mus musculus [13] = species: Mus musculus; assay: (§5) Partial agonist activity expressed as inhibition of contraction of mouse vas deferens (MVD) smooth muscle at 1 uM conc.; format: functional, Muscle tissue; how it was run: as §4
[14] = target: Mu-type opioid receptor (Mus musculus) (UniProt P42866); assay: Compound was tested for antagonist activity against Opioid receptor mu 1 on electrically stimulated guinea pig ileal longitudinal muscle myenteric plexus (GPI) using PL017 as antagonist ligand. IC50 ratio = IC50(agonist)/IC50 (control); format: functional; settings: Cavia porcellus; target entry is the homologue from another species
How it was run: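 Guinea pig ileum longitudinal muscle–myenteric plexus (male Hartley, 250–500 g) in oxygenated Krebs at 37 °C, 1 g tension; 0.1 Hz, 0.4-ms pulses, supramaximal voltage. Control PL-017 curve first; 1 μM compound 30 min, 30 min wash, cumulative PL-017 curve repeated. IC50 ratio = antagonized/unantagonized IC50; n ≥ 3.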

[15] = target: Opioid receptors; mu & delta (Homo sapiens) (UniProt P41143+P35372); assay: IC50 selectivity for mu receptor of guinea pig Ileum (GPI) and delta receptor of delta opioid receptor of mouse vas deferens (MVD) smooth muscle preparation; format: tissue-based; how it was run: as §4
Mus musculus [16] = species: Mus musculus; assay: as §5; format: functional, organism-based; settings: Muscle tissue; how it was run: as §4
Cavia porcellus [17] = species: Cavia porcellus; assay: as §3; format: functional, organism-based; settings: Muscle tissue; how it was run: as §4

Chain of Delta-type opioid receptor (Mus musculus) (P32300 whole entry): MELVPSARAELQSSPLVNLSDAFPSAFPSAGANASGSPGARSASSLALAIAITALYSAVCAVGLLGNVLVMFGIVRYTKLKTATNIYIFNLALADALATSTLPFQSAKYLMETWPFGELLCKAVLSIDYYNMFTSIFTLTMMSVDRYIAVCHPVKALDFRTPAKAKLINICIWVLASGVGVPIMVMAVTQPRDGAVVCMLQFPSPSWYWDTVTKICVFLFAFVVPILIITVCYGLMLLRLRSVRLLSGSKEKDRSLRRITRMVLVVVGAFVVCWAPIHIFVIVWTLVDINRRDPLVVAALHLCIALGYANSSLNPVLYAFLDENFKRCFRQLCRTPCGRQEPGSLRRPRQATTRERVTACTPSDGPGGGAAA
Chain of Mu-type opioid receptor (P33535 whole entry): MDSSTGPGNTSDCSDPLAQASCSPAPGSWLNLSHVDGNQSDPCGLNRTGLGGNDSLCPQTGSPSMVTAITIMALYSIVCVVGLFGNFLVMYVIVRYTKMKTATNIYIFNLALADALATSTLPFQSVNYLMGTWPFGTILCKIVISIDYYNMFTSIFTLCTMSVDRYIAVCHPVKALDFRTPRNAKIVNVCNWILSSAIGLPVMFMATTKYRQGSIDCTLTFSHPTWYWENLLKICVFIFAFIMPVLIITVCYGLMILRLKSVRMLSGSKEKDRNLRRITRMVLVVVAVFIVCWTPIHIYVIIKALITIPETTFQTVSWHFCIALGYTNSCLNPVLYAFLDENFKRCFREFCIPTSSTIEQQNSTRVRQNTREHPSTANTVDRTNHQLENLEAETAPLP
Chain of Mu-type opioid receptor (Mus musculus) (P42866 whole entry): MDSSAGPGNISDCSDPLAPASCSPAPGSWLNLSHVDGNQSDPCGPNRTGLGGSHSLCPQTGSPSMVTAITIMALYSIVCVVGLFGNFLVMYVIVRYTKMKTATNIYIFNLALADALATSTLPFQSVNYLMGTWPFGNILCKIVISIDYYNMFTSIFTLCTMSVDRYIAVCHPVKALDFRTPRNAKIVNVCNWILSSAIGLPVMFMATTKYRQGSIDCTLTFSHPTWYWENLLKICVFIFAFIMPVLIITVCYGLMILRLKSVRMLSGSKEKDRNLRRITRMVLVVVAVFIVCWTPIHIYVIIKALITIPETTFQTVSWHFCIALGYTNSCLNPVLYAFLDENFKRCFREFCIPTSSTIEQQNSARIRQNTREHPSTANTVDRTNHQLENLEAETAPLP
T2 sequence (P33533 whole entry): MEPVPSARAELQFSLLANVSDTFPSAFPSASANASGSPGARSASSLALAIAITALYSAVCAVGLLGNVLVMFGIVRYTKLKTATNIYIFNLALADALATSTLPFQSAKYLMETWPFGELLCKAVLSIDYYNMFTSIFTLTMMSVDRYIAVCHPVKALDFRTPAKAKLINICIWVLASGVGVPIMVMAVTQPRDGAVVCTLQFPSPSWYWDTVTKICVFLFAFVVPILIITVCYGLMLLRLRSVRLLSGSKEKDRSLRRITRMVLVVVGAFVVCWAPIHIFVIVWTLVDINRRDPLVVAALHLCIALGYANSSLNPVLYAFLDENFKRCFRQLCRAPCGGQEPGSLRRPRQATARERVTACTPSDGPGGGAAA
Chain of Opioid receptors; mu & delta (Rattus norvegicus) (P33533 whole entry, looked up): as the sequence (P33533 whole entry) above
Chain of Opioid receptors; mu & delta (Rattus norvegicus) (P33535 whole entry, looked up): as the sequence (P33535 whole entry) above
T1 sequence (P41144 whole entry): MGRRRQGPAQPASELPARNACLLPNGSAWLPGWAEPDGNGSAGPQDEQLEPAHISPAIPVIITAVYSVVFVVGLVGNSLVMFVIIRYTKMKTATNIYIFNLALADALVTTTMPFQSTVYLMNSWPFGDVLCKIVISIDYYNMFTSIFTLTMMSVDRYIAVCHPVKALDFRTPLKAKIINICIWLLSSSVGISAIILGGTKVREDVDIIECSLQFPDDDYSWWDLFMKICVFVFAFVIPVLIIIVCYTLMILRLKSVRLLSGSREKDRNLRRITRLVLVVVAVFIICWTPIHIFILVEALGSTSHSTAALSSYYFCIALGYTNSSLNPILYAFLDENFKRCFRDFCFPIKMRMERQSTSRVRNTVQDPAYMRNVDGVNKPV
Chain of Opioid receptors; mu & delta (Homo sapiens) (P35372 whole entry, looked up): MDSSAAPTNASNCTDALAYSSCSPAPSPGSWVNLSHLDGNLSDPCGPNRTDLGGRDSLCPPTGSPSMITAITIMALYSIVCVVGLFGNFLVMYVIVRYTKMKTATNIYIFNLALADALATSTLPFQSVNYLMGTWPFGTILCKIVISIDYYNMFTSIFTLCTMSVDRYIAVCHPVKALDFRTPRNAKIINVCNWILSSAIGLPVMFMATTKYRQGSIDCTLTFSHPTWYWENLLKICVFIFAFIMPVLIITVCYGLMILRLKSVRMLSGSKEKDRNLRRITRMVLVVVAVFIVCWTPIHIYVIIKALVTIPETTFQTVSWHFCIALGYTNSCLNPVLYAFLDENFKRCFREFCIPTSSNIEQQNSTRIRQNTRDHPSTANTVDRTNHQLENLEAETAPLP
Chain of Opioid receptors; mu & delta (Homo sapiens) (P41143 whole entry, looked up): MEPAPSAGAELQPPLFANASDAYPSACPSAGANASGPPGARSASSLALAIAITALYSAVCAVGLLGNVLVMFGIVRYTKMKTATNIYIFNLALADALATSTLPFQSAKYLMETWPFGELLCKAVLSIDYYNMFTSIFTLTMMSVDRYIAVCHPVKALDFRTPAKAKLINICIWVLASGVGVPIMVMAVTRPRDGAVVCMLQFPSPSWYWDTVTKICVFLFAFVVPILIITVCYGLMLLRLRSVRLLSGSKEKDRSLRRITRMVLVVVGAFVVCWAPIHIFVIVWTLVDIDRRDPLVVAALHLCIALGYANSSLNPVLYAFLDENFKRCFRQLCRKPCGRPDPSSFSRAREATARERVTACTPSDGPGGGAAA

| Structure (SMILES) | Selectivity ratio [1] | Ki [2] | Selectivity ratio [3] | Selectivity ratio [4] | Ke [5] | Ki [6] | Ki [7] | Ke (Cavia porcellus [8]) | Ki (Mu-type opioid receptor) | Ratio [9] | Ki [10] | Max response (Cavia porcellus [11]) | Ki [12] | Max response (Mus musculus [13]) | Ratio [14] | Selectivity ratio [15] | IC50 (Mus musculus [16]) | IC50 (Cavia porcellus [17]) |
| --- | --- | --- | --- | --- | --- | --- | --- | --- | --- | --- | --- | --- | --- | --- | --- | --- | --- | --- |
| Oc1ccc2c3c1OC1c4[nH]c5ccc(-c6ccccc6)cc5c4C[C@@]4(O)[C@@H](C2)N(CC2CC2)CC[C@]314 (some centres undefined) | 22 | 354 nM | 12 | 10 | 9.4 nM | 24.7 nM | 15.8 nM | 110 nM | 165 nM | 110 | 121 nM | 0% | 186 nM | 25% | – | – | – | – |
| Oc1ccc2c3c1OC1c4[nH]c5ccc(OCc6ccccc6)cc5c4C[C@@]4(O)[C@@H](C2)N(CC2CC2)CC[C@]314 (some centres undefined) | 19 | 82.1 nM | 117 | 18 | 4.8 nM | 1.7 nM | 4.4 nM | 560 nM | 81 nM | 210 | 14.9 nM | 24% | 85.8 nM | 35% | 2.8 | – | – | – |
| Oc1ccc2c3c1OC1c4[nH]c5c(Oc6ccccc6)cccc5c4C[C@@]4(O)[C@@H](C2)N(CC2CC2)CC[C@]314 (some centres undefined) | 47 | 33.6 nM | – | 48 | 0.25 nM | 0.61 nM | 0.71 nM | – | 34.2 nM | 4000 | 18.7 nM | – | 56.8 nM | – | – | 0.11 | 4100 nM | 450 nM |
| Oc1ccc2c3c1O[C@H]1c4[nH]c5ccccc5c4C[C@@]4(O)[C@@H](C2)N(CC2CC2)CC[C@]314 [NALTRINDOLE] | – | 34.1 nM | – | – | 0.49 nM | 0.24 nM | 0.29 nM | 43 nM | – | – | 12.3 nM | 18% | 19.9 nM | 16% | – | – | – | – |
| Oc1ccc2c3c1OC1c4[nH]c5cc(-c6ccccc6)ccc5c4C[C@@]4(O)[C@@H](C2)N(CC2CC2)CC[C@]314 (some centres undefined) | 35 | 632 nM | – | 71 | 21 nM | 14.2 nM | 18 nM | – | 1280 nM | 49 | 299 nM | 2% | 660 nM | 36% | – | – | – | – |
| Oc1ccc2c3c1OC1c4[nH]c5cccc(OCc6ccccc6)c5c4C[C@@]4(O)[C@@H](C2)N(CC2CC2)CC[C@]314 (some centres undefined) | 36 | 539 nM | – | 24 | – | 17.2 nM | 14.8 nM | – | 360 nM | – | 74.1 nM | 86% | 109 nM | 70% | – | – | – | – |
| Oc1ccc2c3c1OC1c4[nH]c5ccc(Oc6ccccc6)cc5c4C[C@@]4(O)[C@@H](C2)N(CC2CC2)CC[C@]314 (some centres undefined) | 4 | 75.2 nM | 70 | 16 | 11 nM | 4.9 nM | 17.9 nM | 770 nM | 292 nM | 93 | 204 nM | 8% | 199 nM | 11% | – | – | – | – |
| Oc1ccc2c3c1OC1c4[nH]c5c(OCc6ccccc6)cccc5c4C[C@@]4(O)[C@@H](C2)N(CC2CC2)CC[C@]314 (some centres undefined) | 83 | 258 nM | – | 51 | 1.7 nM | 2.5 nM | 3.1 nM | – | 159 nM | 610 | 73.3 nM | – | 112 nM | – | – | 0.18 | 9500 nM | 1700 nM |
| Oc1ccc2c3c1OC1c4[nH]c5cccc(Oc6ccccc6)c5c4C[C@@]4(O)[C@@H](C2)N(CC2CC2)CC[C@]314 (some centres undefined) | 19 | 1310 nM | 35 | 21 | 17 nM | 114 nM | 67.9 nM | 590 nM | 1430 nM | – | 395 nM | 28% | 353 nM | 27% | 2.7 | – | – | – |
| Oc1ccc2c3c1OC1c4[nH]c5cccc(-c6ccccc6)c5c4C[C@@]4(O)[C@@H](C2)N(CC2CC2)CC[C@]314 (some centres undefined) | 57 | 2970 nM | 11 | 29 | 66 nM | 127 nM | 52.4 nM | 710 nM | 1510 nM | 16 | 284 nM | 0% | 435 nM | 22% | 2.4 | – | – | – |
